We go through 38 variants from the RNAGym collection of RNA variant scans (doi:10.1126/science.aae0568).

This sample holds only a part of the variants without activity.

Sequences and labels used below:
B1: tRNA (parent)
chain: GUUCCGUUGGCGUAAUGGUAACGCGUCUCCCUCCUAAGGAGAAGACUGCGGGUUCGAGUCCCGUACGGAACG

This data set covers variants of B1. Briefly: yeast fitness relative to wild type (ratio to wild type); higher = fitter; tRNA-Arg(CCU), competitive growth, 37 C, YPD. The method in brief:
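The tRNA-Arg(CCU) gene variants were made by chemical synthesis with a 3% per-site mutation rate at 69 sites and inserted at the native genomic locus of Saccharomyces cerevisiae. After pooling, the strains were competed in YPD at 37°C for 24 hours in six parallel replicates. Gene amplicons from the start population and each end population were read by 100-nucleotide paired-end sequencing, and Darwinian fitness relative to wild type was taken from genotype frequency changes. Genotypes needed ≥ 100 starting reads, and estimates < 0.5 were set to 0.5.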
GAUCCGUAGGCGUAAUGGUAACGCGUCUCCCUUCUAAGGAGAUGACUGCGGGUUCGGGUCCCGUACGGAACG: the yeast fitness is not above 0.5.
On to GAACCGUUGGCGUAAUGGUAACGCGUCUCCCUCCUAAGGAGAAGGCUGUGGGUUCGAGUCCCGUACGGAACG, for which the yeast fitness was found to be 0.609.
On to GAACCGUUGGCGUAAUGGUAACGCGUCUCCCUCCUAAGGAGAAGACUGCGGGUUCGAGGCCCGUACGGAACG, for which the yeast fitness is not above 0.5.
In the case of GAUCCGUUGGCGUAAUGGUAACGCGUCUCCCUCCUAAGGAGAAGACUCCGGCUUCGCAUCCCGUACGGAACG, the yeast fitness was not above 0.5.
On to GAUCCGCUGGCGUAAUGGUAACGCAUCUCCCUCCUUAGGAGAAGACUGCGGGUUCGAGUACGGUACGGAACG, for which the yeast fitness was determined as 0.58.
Take GAUCCGAUGGCGUAAUGGUAACGCGUCUCCCACCUAAGGAGAAGACUGCGGGUUCGAGUCCCGUACGGAACG: the yeast fitness is not above 0.5.
As for GAUCCGGUGGCGUAAUGGUAACGCGUUUCCCUCCUAAGCAGAAGACUGCGGGUUCGAGUACCGUACGGAACG, the yeast fitness was not above 0.5.
In the case of GAACCGUUGGCGUAAUGGUAACGCGUCUCCCUCCUAAGAAGCAGACUGCGGGUUCGAGUCCCGUACGGAACG, the yeast fitness was not above 0.5.
Consider GAUCCGCUGGCGUAAUCGUAACGCGUCUACCUCCUAAGGAGAAGUCUGCGGGUUCGAGCCCCGUACGGAACG, for which the yeast fitness came to 0.902.
As for GAUCCGUUGGCGUAAUGGUAACGCGUCUCCCUCCUAAGGAGAAGACUGCGGGUUCGAGUCCCGUACCGAACG, the yeast fitness worked out at 0.792.
With GAUCCGUUGGCGUAAUGGUAACGCGUCUCCCUCCUAAGGAGAAGACUGCGGGUUCGAGUCCCGUACAGAACG, the yeast fitness is 0.844.
On to GAUCCGUUGGCGUAAUGGUAACGCGUCUCCCUCCUAAGGAGAAGACUGCGGGUUCGACUCCCGUAUGGAACG, for which the yeast fitness is 0.702.
With GAUCCGUUGGCGUAAUGGUAACGCGUCUCCCUCCUAAGGAGAAGACUGCGGGUUCCGGUCCCGUACGUAACG, the yeast fitness is not above 0.5.
Turning to GAUCCGCUGGCGUAAUGGUAACGCAUCUCCCUCCUUAGGAGAAGACUGCGGGUUCGAGUCCCGUACGGAACG, the yeast fitness was not above 0.5.
Turning to GAGCUGUUGGCGUAAUGGUAACGCGUCUGGCUCCUAAGGAGAAGAGUGCGGGUUCGAGUCCCGUACGGAACG, the yeast fitness is not above 0.5.
Consider GAUCCGUUGGCGUAAUGGUAACGCGUCUCCCUCCUAAGGAGAAGACUGCCGGUUCGGGUCCCGUACGGAACG, for which the yeast fitness was not above 0.5.
GAUCCGGUGGCGUAAUGGUAACGGGUCUACCUCCUAAGGAGAUGACUGCGGGAUCGUGUCCCGUUCGGAACG: the yeast fitness is not above 0.5.
With GAGCCGUUGGAGUAACGGUAAGGCGUCUCCCUCCUAAGGAGAAGACUGCGGGUUCGCGUCCAGUACGGAACG the figure was 0.572; with GAACCGUUGGCGUAAUGGUAACGCGUCUCCCUCCUAAGGAGAAGACUGCGGGUUCGAGUCCCGUACGGAACG, 0.809.
Consider GACCCGUUGGCGUAAUGGUAACGCGUCUCCCUCCUAAGGAGAAGACUGCGGGUUCGAGUCCCGUACGGAACG, for which the yeast fitness came out at 0.931.
Consider GAUCCGCUGGCGUAAUGGUAACGCAUCUCCCUCCUCAGGAGAAGACUGCGGGUUCGAGUACGGUACGGAACG, for which the yeast fitness came out at 0.524.
The figure for GAACCGUUGGCGUAAUGGUAACGCGACUCCCUCCUAAGGAGAAGACUGCGGGUUCGUGUCCGGUAUGGAACG is not above 0.5; for GAUCCGUUGGCGUAAUGGUAACGCGUCUCCCUCCUAAGGAGAAGACUGCGGCUUCGAGUCCCGUACGGAACG it is 0.65; for GACCCAUUGGCGUAAUGGUAACGCGUCUCCCUCCUAAGGAGAAGACUGCGGGUUCGAGUCCCGUAGGGAACG it is not above 0.5.
Turning to GAUCCGUUGGCGUAAUGGUAACGCGUCUCCCUCCUAAGGAGAAGACUGCGGGUUCGAAUCCCGUACGGAACG, the yeast fitness came out at 0.838.
Take GAUCCGUUGGCGUAAUGGUAACGCGUCUCCCUCCUAAGGAGAAGACUGCGGGUUCGAGUCCCCUACGGAACG: the yeast fitness worked out at 0.673.
For GAUCCGUUGGCGUAAUGGUAACGCGUCUCCCUCCUAAGGAGAAGACUGCGGGUUCGAGUCCCAUACGGAACG, the yeast fitness was found to be 0.927.
On to GAUCCGAUGGCGUAAUGGUAACGCGUUUCCCUCCUAAGGAGAAGAGUGCGGGUUCGAGUCCCGUACGGAACG, for which the yeast fitness is not above 0.5.
Turning to GAUCCGUUGGCGUAAUGGUAACGCGUCUCCCUCCUAAGGAGAAGACUGCGGGUUCGAGUCCCGUACGUAACG, the yeast fitness came out at 0.773.
As to GAUCCGUAGGGGUAAUGGUAACGCGUCUCCCUCCUAAGGAGAAGACUGCGGGUACGAGUCCCGUACGGAACG, the yeast fitness is not above 0.5.
Regarding GACCCAUUGGCGUAAUGGUAACGCGUCUCCCUCCUAAGAAGAAGACUGCGGGUUCGAGUCCCGUACGGAACG, the yeast fitness was not above 0.5.
With GAUCCGCUGGCGUAAUGGUAACGCAUCUCCCUCCUUAGGAGAAGACUGCGGGUUCGAGUCCUGUACAGAACG the figure was not above 0.5; with GAGCCGUUGGCGUAAUGGUAACGCGUCUCCCACCUAAGGAGAAGACUGCGGGUUCGAGUACCGUACGGAACG, not above 0.5.
As to GAUCCGUAGGCGUAAUGGUAACGCGUCUCCCUUCUAAGGAGAUGACUGCGGGUUCGGGUCCCGUACUGAACG, the yeast fitness was not above 0.5.
Consider GAUCCGUAGGCGUAAUGGUAACGCGUCUGCCUCCUAAGGAGAAGACUGCGGGUUCGAGUUCAGUACGGAACG, for which the yeast fitness is not above 0.5.
With GAUCCGUUGGCGUAAUGGUAACGCGUCUCCCUCCUAAGGAGAAGACUGCCGGUUCGAGUCCCGUACGGAACG, the yeast fitness was determined as 0.562.
With GACCCGUUGGCGUAAUGGUAACGCGCCUCCCUCCAAAGGAGAAGACUGCGGGUUCGAGUCCAGUACGGAACG the figure was not above 0.5; with GAGCCGUUGGCGUAAUGAUCACGCGUCUCCCUCCUAAGGAGAAGACUGUGGGUUUGAGUCCCGUACGGAACG, not above 0.5.
